Reference: ChEMBL document CHEMBL4219124, “Alleviating CYP and hERG liabilities by structure optimization of dihydrofuran-fused tricyclic benzo[d]imidazole series - Potent, selective and orally efficacious microsomal prostaglandin E synthase-1 (mPGES-1) inhibitors: Part-2” (Bioorg Med Chem Lett, 2018)

What was measured:
[1] = Half life in Beagle dog at 10 mg/kg, po; assay type: ADME, organism-based, Canis lupus familiaris; conditions: in vivo
Outline: (§1)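 Half-life calculated from plasma profiles after oral dosing at 10 mg/kg. Rat: male Sprague-Dawley, 0.5% methylcellulose suspension, n = 3. Dog and cynomolgus monkey: Tween 80 (2.5 μL/mL) + 0.5 (w/v) MC suspension.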

[2] = Half life in Sprague-Dawley rat at 10 mg/kg, po; assay type: ADME, organism-based; conditions: in vivo; outline: as §1
[3] = Tmax in Beagle dog at 10 mg/kg, po; assay type: ADME, organism-based, Canis lupus familiaris; conditions: in vivo
Outline: (§2)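 Tmax from oral 10 mg/kg dosing. Rat: male Sprague-Dawley, 0.5% MC suspension, n = 3. Guinea pig: 20% NMP + 0.5% MC suspension, n = 3. Dog and monkey: 2.5 μL/mL Tween 80 + 0.5% MC suspension.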

[4] = Tmax in Dunkin-Hartley guinea pig at 10 mg/kg, po; assay type: ADME, organism-based, Cavia porcellus; conditions: in vivo; outline: as §2
[5] = AUC (0 to 24 hrs) in Sprague-Dawley rat at 10 mg/kg, po; assay type: ADME, organism-based; design: dose 10 mg/kg, time < 24 hr, route oral; conditions: in vivo
Outline: (§3)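 Single oral dose of 10 mg/kg. Cmax and AUC0-24 taken from the oral arm. Rat: male Sprague-Dawley, dosed in 0.5% methylcellulose suspension, mean ± SD (n = 3). Guinea pig: 20% NMP + 0.5% MC suspension, mean ± SD (n = 3). Dog and cynomolgus monkey: 2.5 μL/mL Tween 80 + 0.5 (w/v) MC suspension.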

[6] = Oral bioavailability in Sprague-Dawley rat at 10 mg/kg; assay type: ADME, organism-based; conditions: in vivo
Outline: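 Plasma PK after 1 mg/kg i.v. and 10 mg/kg p.o.; %F from both routes. Rat: male Sprague-Dawley, oral 0.5% methylcellulose suspension, i.v. 20% NMP/20% ethanol/60% PEG 200, n = 3. Dog oral: Tween 80 2.5 μL/mL + 0.5% MC suspension. Monkey oral: same Tween/MC suspension; i.v. 10% NMP/10% ethanol/10% PEG/70% PEG200-water premix.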

[7] = Apparent volume of distribution in cynomolgus monkey at 1 mg/kg, iv; assay type: ADME, organism-based, Macaca fascicularis; conditions: in vivo, read-out: Vz
Outline: (§4)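 Intravenous dose of 1 mg/kg; clearance and Vz derived from the i.v. arm. Rat (male Sprague-Dawley) vehicle 20% NMP + 20% ethanol + 60% PEG 200, mean ± SD (n = 3). Dog vehicle 20% NMP + 20% EtOH + 10% PG + 50% PEG 200:water (3:2). Monkey vehicle 10% NMP + 10% ethanol + 10% PEG + 70% PEG200:water (3:2).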

[8] = Apparent volume of distribution in Beagle dog at 1 mg/kg, iv; assay type: ADME, organism-based, Canis lupus familiaris; conditions: in vivo, read-out: Vz; outline: as §4
[9] = AUC (0 to 24 hrs) in Dunkin-Hartley guinea pig at 10 mg/kg, po; assay type: ADME, organism-based, Cavia porcellus; design: time < 24 hr, dose 10 mg/kg, route oral; conditions: in vivo; outline: as §3
[10] = Clearance in Sprague-Dawley rat at 1 mg/kg, iv; assay type: ADME, organism-based; conditions: in vivo; outline: as §4
[11] = Half life in cynomolgus monkey at 10 mg/kg, po; assay type: ADME, organism-based, Macaca fascicularis; conditions: in vivo; outline: as §1
[12] = target: T1, Cytosolic phospholipase A2 (Homo sapiens) (UniProt P47712); assay: Inhibition of cPLA2 (unknown origin) at 10 uM relative to control
T1 sequence (whole entry): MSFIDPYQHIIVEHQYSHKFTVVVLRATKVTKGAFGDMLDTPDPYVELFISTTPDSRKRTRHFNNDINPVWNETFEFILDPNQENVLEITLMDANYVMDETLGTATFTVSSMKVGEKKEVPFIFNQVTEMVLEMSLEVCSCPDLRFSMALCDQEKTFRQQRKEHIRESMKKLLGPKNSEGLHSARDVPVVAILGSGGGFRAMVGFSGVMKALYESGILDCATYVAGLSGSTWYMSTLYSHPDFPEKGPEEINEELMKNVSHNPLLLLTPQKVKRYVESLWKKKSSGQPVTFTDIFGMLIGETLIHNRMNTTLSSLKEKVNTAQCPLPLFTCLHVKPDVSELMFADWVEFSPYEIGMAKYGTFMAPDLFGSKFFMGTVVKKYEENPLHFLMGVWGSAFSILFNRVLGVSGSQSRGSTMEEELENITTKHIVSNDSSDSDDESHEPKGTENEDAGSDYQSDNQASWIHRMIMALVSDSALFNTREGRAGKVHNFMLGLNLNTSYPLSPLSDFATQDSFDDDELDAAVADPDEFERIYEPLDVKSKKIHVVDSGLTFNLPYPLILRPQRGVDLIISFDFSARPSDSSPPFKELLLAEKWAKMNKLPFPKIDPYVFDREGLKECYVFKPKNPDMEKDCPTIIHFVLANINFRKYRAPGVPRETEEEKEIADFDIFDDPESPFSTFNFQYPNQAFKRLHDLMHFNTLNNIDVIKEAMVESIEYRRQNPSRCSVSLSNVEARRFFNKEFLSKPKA
Outline: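 Selectivity panel against other prostanoid-pathway enzymes. % inhibition values are means of at least two experiments, each in duplicate.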

[13] = target: T2, Prostaglandin E synthase (Homo sapiens, UniProt O14684); assay: Inhibition of mPGES1 in human A549 cells assessed as reduction in IL-1beta-induced PGE2 production preincubated for 30 mins followed by incubation with IL-1beta for 16 to 20 hrs measured after 10 mins by HTRF assay; assay type: cell-based
T2 sequence (O14684 whole entry): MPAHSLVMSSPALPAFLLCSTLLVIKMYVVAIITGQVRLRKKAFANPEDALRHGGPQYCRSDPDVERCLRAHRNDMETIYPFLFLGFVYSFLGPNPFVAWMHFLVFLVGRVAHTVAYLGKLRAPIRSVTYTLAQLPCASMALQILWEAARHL

[14] = Cmax in Sprague-Dawley rat at 10 mg/kg, po; assay type: ADME, organism-based; design: dose 10 mg/kg, route oral; conditions: in vivo; outline: as §3
[15] = Cmax in Beagle dog at 10 mg/kg, po; assay type: ADME, organism-based, Canis lupus familiaris; design: dose 10 mg/kg, route oral; conditions: in vivo; outline: as §3
[16] = Cmax in cynomolgus monkey at 10 mg/kg, po; assay type: ADME, organism-based, Macaca fascicularis; design: dose 10 mg/kg, route oral; conditions: in vivo; outline: as §3
[17] = Ratio of drug uptake in brain to plasma of Sprague-Dawley rat at 10 mg/kg, po; assay type: ADME, organism-based; conditions: read-out: BPR
[18] = Ratio of drug uptake in brain to plasma of Dunkin-Hartley guinea pig at 10 mg/kg, po; assay type: ADME, organism-based, Cavia porcellus; conditions: for Kp: Dunkin-Hartley, brain/plasma, read-out: BPR
[19] = target: T3, Nuclear receptor subfamily 1 group I member 2 (Homo sapiens, UniProt O75469); assay: Activation of human PXR at 10 uM relative to rifampicin; assay type: ADME
T3 sequence (O75469 whole entry): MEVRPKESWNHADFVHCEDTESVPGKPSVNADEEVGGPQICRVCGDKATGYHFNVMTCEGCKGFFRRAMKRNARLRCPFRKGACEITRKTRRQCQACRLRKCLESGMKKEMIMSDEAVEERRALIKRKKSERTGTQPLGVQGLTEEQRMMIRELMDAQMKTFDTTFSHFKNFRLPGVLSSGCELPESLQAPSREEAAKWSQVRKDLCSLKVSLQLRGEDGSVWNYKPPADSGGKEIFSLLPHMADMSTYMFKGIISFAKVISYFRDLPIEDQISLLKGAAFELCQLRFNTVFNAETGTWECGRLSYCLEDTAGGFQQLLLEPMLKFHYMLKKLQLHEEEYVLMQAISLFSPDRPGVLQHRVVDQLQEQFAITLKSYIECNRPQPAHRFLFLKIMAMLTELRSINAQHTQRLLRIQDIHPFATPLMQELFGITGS
Outline: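 Activation of human PXR with test compound at 10 µM, expressed relative to the rifampicin effect.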

| SMILES | half-life [1] | half-life [2] | Tmax [3] | Tmax [4] | AUC(0-t) at 24 h [5] | bioavailability [6] | Vd [7] | Vd [8] | AUC(0-t) at 24 h [9] | clearance [10] | half-life [11] | inhibition [12] | IC50 [13] | Cmax [14] | Cmax [15] | Cmax [16] | Kp [17] | BPR ([18]; brain, BLD = below limit of detection) | Activity [19] | Kp [18] |
| --- | --- | --- | --- | --- | --- | --- | --- | --- | --- | --- | --- | --- | --- | --- | --- | --- | --- | --- | --- | --- |
| Cc1cccc(Cl)c1Nc1nc2cc(C(=O)Nc3cc(C(F)(F)F)ccc3F)c3c(c2[nH]1)CC(C)(C)O3 | 20 h | 7 h | 8 h | 1 h | 2580 ng·h/mL | 14% | 2.1 L/kg | 9.17 L/kg | 408 ng·h/mL | 8.2 mL/min/kg | 12 h | 5.1% | 30 nM | 210 ng/mL | 843 ng/mL | 499 ng/mL | 0.04 | Bld | 57% |  |
| CC1(C)Cc2c(c(C(=O)Nc3ccc(F)c(C(F)(F)F)c3)cc3nc(Nc4c(F)cccc4Cl)[nH]c23)O1 | 14.4 h | 4 h | 12 h | 2 h | 11000 ng·h/mL | 91% | 1.83 L/kg | 1.94 L/kg | 4120 ng·h/mL | 11.2 mL/min/kg | 6.45 h |  | 14 nM | 995 ng/mL | 492 ng/mL | 680 ng/mL | 0.18 |  | 34% | 0.44 |

The next compounds have a lower IC50 [13] than those just listed; values first:

| half-life [1] | half-life [2] | Tmax [3] | Tmax [4] | AUC(0-t) at 24 h [5] | bioavailability [6] | Vd [7] | Vd [8] | AUC(0-t) at 24 h [9] | clearance [10] | half-life [11] | inhibition [12] | IC50 [13] | Cmax [14] | Cmax [15] | Cmax [16] | Kp [17] | BPR ([18]; brain, BLD = below limit of detection) | Activity [19] | Kp [18] | SMILES |
| --- | --- | --- | --- | --- | --- | --- | --- | --- | --- | --- | --- | --- | --- | --- | --- | --- | --- | --- | --- | --- |
|  |  |  |  |  |  |  |  |  |  |  | 22.9% | 9.6 nM |  |  |  |  |  |  |  | CC1(C)Cc2c(c(C(=O)Nc3cc(C(F)(F)F)ccc3F)cc3nc(Nc4c(F)cccc4Cl)[nH]c23)O1 |
| 17 h | 2.7 h | 12 h | 12 h | 4020 ng·h/mL | 43% | 4.1 L/kg | 5.4 L/kg | 639 ng·h/mL | 16.2 mL/min/kg | 5.3 h | 4.3% | 4.1 nM | 344 ng/mL | 336 ng/mL | 323 ng/mL | 0.16 |  | 46% | 0.58 | CC1(C)Cc2c(c(C(=O)Nc3ccc(C(F)(F)F)cn3)cc3nc(Nc4c(Cl)cccc4Cl)[nH]c23)O1 |
|  |  |  |  |  |  |  |  |  |  |  | 10.6% | 3 nM |  |  |  |  |  |  |  | Cn1c(Nc2c(F)cccc2Cl)nc2cc(C(=O)Nc3cccc(C(F)(F)F)c3)c3c(c21)CC(C)(C)O3 |
